Where “and” joins values, the source holds several entries; their conditions need not be identical. Equal values may be shown once.
Assays:
[1] = test system: Mus musculus; experiment: Compound was evaluated for anticonvulsant activity against maximal electric shock (MES) induced convulsions after 4 hr; C is inactive at 300 mg/kg.; type: functional, organism-based; parameters: dose 300 mg/kg
[2] = test system: Mus musculus; experiment: Compound was evaluated for anticonvulsant activity against subcutaneous pentylenetetrazole-induced convulsions after 30 minutes;C is inactive at 300 mg/kg.; type: functional, organism-based; parameters: dose 300 mg/kg
In short: (§1)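 Male Carworth Farms number-one mice were dosed ip in 30% PEG 400, at 30, 100 or 300 mg/kg (sometimes 600 mg/kg). Pentylenetetrazole, 85 mg/kg as a 0.5% solution, was injected subcutaneously in the posterior midline. Protection meant no episode of clonic spasms lasting at least 5 s during a 30-min observation period.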

[3] = test system: Mus musculus; experiment: Compound was evaluated for toxicity by rotarod assay method after 30 minutes;C is inactive at 300 mg/kg.; type: organism-based; parameters: dose 300 mg/kg; conditions: in vivo, 0.5 h
In short: (§2)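 Male Carworth Farms number-one mice received test compound intraperitoneally in 30% polyethylene glycol 400 at 30, 100 and 300 mg/kg, with 600 mg/kg in some cases. Neurological deficit was read at 30 min or 4 h after dosing on a 1-in.-diameter knurled plastic rod turning at 6 rpm. Toxicity was scored as failure to stay on the rod for 1 min.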

[4] = test system: Mus musculus; experiment: Compound was evaluated for anticonvulsant activity against subcutaneous pentylenetetrazole-induced convulsions after 4 hr; C is inactive at 300 mg/kg.; type: functional, organism-based; parameters: dose 300 mg/kg; in short: as §1
[5] = test system: Mus musculus; experiment: Compound was evaluated for anticonvulsant activity against maximal electric shock (MES) induced convulsions after 30 minutes;C is inactive at 300 mg/kg.; type: functional, organism-based; parameters: dose 300 mg/kg
[6] = test system: Mus musculus; experiment: Compound was evaluated for toxicity by rotarod assay method after 4 hr; C is inactive at 300 mg/kg.; type: organism-based; parameters: dose 300 mg/kg; conditions: in vivo; in short: as §2
[7] = test system: Mus musculus; experiment: Compound was evaluated for toxicity by rotarod assay method after 4 hr; C indicates no activity at 300 mg/kg.; type: organism-based; parameters: dose 300 mg/kg; conditions: in vivo; in short: as §2
[8] = test system: Mus musculus; experiment: Compound was evaluated for anticonvulsant activity against maximal electric shock (MES) induced convulsions after 4 hr at a dose of 300 mg/kg; type: functional
[9] = test system: Mus musculus; experiment: Compound was evaluated for anticonvulsant activity against maximal electric shock (MES) induced convulsions after 30 minutes; C indicates no activity at 300 mg/kg.; type: functional, organism-based; parameters: dose 300 mg/kg
[10] = test system: Mus musculus; experiment: Compound was evaluated for anticonvulsant activity against subcutaneous pentylenetetrazole-induced convulsions after 4 hr; C indicates no activity at 300 mg/kg.; type: functional, organism-based; parameters: dose 300 mg/kg; in short: as §1
[11] = test system: Mus musculus; experiment: Compound was evaluated for anticonvulsant activity against subcutaneous pentylenetetrazole-induced convulsions after 30 minutes; C indicates no activity at 300 mg/kg.; type: functional, organism-based; parameters: dose 300 mg/kg; in short: as §1
[12] = species: Mus musculus; experiment: Compound was evaluated for anticonvulsant activity against maximal electroshock seizures; type: functional
In short: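 Male Carworth Farms number-one mice received the compound ip in 30% polyethylene glycol 400 before maximal electroshock testing, at several dose levels. The median effective dose (ED50) was obtained by the graphical method.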

[13] = test system: Mus musculus; experiment: Compound was evaluated for toxicity by rotarod assay method after 30 minutes; C indicates no activity at 300 mg/kg.; type: organism-based; parameters: dose 300 mg/kg; conditions: in vivo, 0.5 h; in short: as §2
[14] = test system: Mus musculus; experiment: Compound was evaluated for anticonvulsant activity against subcutaneous pentylenetetrazole-induced convulsions after 30 minutes; E indicates no activity at 30 mg/kg.; type: functional, organism-based; parameters: dose 30 mg/kg; in short: as §1
[15] = test system: Mus musculus; experiment: Compound was evaluated for anticonvulsant activity against maximal electric shock (MES) induced convulsions after 4 hr; E indicates no activity at 30 mg/kg.; type: functional, organism-based; parameters: dose 30 mg/kg
[16] = test system: Mus musculus; experiment: Compound was evaluated for toxicity by rotarod assay method after 4 hr; E indicates no activity at 30 mg/kg.; type: organism-based; parameters: dose 30 mg/kg; conditions: in vivo; in short: as §2
[17] = test system: Mus musculus; experiment: Compound was evaluated for anticonvulsant activity against subcutaneous pentylenetetrazole-induced convulsions after 4 hr; E indicates no activity at 30 mg/kg.; type: functional, organism-based; parameters: dose 30 mg/kg; in short: as §1
[18] = test system: Mus musculus; experiment: Compound was evaluated for anticonvulsant activity against maximal electric shock (MES) induced convulsions after 30 minutes at a dose of 300 mg/kg; type: functional
[19] = test system: Mus musculus; experiment: Compound was evaluated for toxicity by rotarod assay method after 30 minutes at a dose of 600 mg/kg; type: organism-based; parameters: dose 600 mg/kg; conditions: in vivo, 0.5 h; in short: as §2
[20] = species: Mus musculus; experiment: Hypnotic dose was evaluated in mice; type: functional
[21] = Protective index is the ratio of TD50 to ED50; type: ADME
In short: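 Protective index was calculated as rotorod TD50 divided by anti-MES ED50. Both were graphical median doses from ip dosing in 30% PEG 400 in male Carworth Farms mice.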

[22] = Lethal dose was evaluated in mice; type: toxicity, organism-based; conditions: mouse, in vivo

Which results are given for `CC(NC(=O)c1ccccc1)c1ccccc1` (configuration not stated)?
Activity [1]: No activity at 300 mg/kg; Activity [2]: No activity at 300 mg/kg; Toxicity [3]: No activity at 300 mg/kg; Activity [4]: No activity at 300 mg/kg; Activity [5]: No activity at 300 mg/kg; Toxicity [6]: No activity at 300 mg/kg

With `CN(C)c1ccc(C(=O)NCc2ccccc2)cc1` as the compound, how does the Toxicity [7] read?
The Toxicity was “No activity at 300 mg/kg”.

What about the Activity [8] of the same compound?
The Activity was 2.

And the Activity [9]?
Its Activity is “No activity at 300 mg/kg”.

What about the Activity [10] of the same compound?
The Activity was “No activity at 300 mg/kg”.

What about the Activity [11] of the same compound?
The Activity was “No activity at 300 mg/kg”.

And the ED50 [12]?
The ED50 was 233 mg/kg.

What about the Toxicity [13] of the same compound?
The Toxicity was “No activity at 300 mg/kg”.

Which Activity [14] does the source give for `CC(NCc1ccccc1N)c1ccccc1` (configuration not stated) here?
The Activity was “No activity at 30 mg/kg”.

And the Activity [15]?
The Activity was “No activity at 30 mg/kg”.

What about the Toxicity [16] of the same compound?
The Toxicity was “No activity at 30 mg/kg”.

What about the Activity [17] of the same compound?
The Activity was “No activity at 30 mg/kg”.

What about the Activity [18] of the same compound?
The Activity was 2.

And the Toxicity [19]?
Its Toxicity is 1.

Which HD50 [20] does the source give for `CC(NC(=O)c1ccc(N)cc1)c1ccccc1` (configuration not stated) here?
The HD50 was 461.76 mg/kg.

What about the Protective index [21] of the same compound?
Its Protective index is 9.5 and 4.1.

What about the LD50 [22] of the same compound?
Its LD50 is 718 mg/kg.

Source: ChEMBL document CHEMBL1123783, “Synthesis and anticonvulsant activity of analogues of 4-amino-N-(1-phenylethyl)benzamide” (J Med Chem, 1987)
